One data set relates to HT-29. Nature of the data set: Antiproliferative activity against human HT-29 cells after 48 hrs by SRB assay. The format is functional, cell-based. Particulars: HT-29, 48 h. The method, boiled down: (§1)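 SRB assay run as in the NCI screen with slight modifications. Seeding: HT-29 5.0 x 10^3, M21 3.5 x 10^3, MCF7 7.5 x 10^3 cells; cells preincubated 24 h. Drug in DMSO added at 0.75 to 1.0 x 10^5 nM for 48 h. TCA fixation, sulforhodamine B staining, absorbance 530-565 nm. At least two experiments in triplicate; runs accepted only when relative SD < 10%.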

Another data set deals with M21. As to the kind of experiment: Antiproliferative activity against human M21 cells after 48 hrs by SRB assay. The format is functional, cell-based. The note with it: M21, 48 h. The method, boiled down:
as §1
On the technique in general: Sulforhodamine B stains cellular protein and so reports cell mass.

Data set [1] relates to MCF7. Nature of the data set: Antiproliferative activity against human MCF7 cells after 48 hrs by SRB assay. The format is functional, cell-based. The note with it: MCF7, 48 h. The method, boiled down: as §1
A short description of data set [2]: Selectivity ratio of IC50 for human HT-29 cells to IC50 for human MCF7 cells. In kind it is functional. The method, boiled down:
(§2)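 Ratio is IC50 in reference line over IC50 in sensitive line. […] Cells in DMEM with 5% calf serum at 37 °C. At least two experiments, triplicate cultures; assay accepted when relative SD < 10%.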

A short description of data set [3]: Selectivity ratio of IC50 for human M21 cells to IC50 for human MCF7 cells. In kind it is functional. The method, boiled down:
as §2

In the next data set the test system is MDA-MB-231. Nature of the data set: Antiproliferative activity against ER/PR/HER2 deficient human MDA-MB-231 cells after 72 hrs by SRB assay. In kind it is functional, cell-based. Particulars: MDA-MB-231, 72 h. The method, boiled down: (§3)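 SRB antiproliferative assay (modified NCI protocol). Cells seeded per well (SK-BR-3, MDA-MB-231, T47D, HT-1080, HT-1080 CYP1A1 and empty-vector: 3.0 x 10^3; MDA-MB-468: 5.0 x 10^3; MCF7: 7.5 x 10^3), preincubated 24 h. DMSO-solubilized drug added at 0.75 to 1.0 x 10^5 nM, then 72 h. Fixed with cold 10% TCA, stained with 0.1% sulforhodamine B, absorbance read at 530-565 nm. At least two experiments, triplicate cultures.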

For the next data set, the system named is MDA-MB-468. As to the kind of experiment: Antiproliferative activity against ER/PR/HER2 deficient human MDA-MB-468 cells after 72 hrs by SRB assay. In kind it is functional, cell-based. The note with it: MDA-MB-468, 72 h. The method, boiled down:
as §3

A further data set relates to T47D. As to the kind of experiment: Antiproliferative activity against ER/PR/HER2 expressing human T47D cells after 72 hrs by SRB assay. The format is functional, cell-based. The method, boiled down:
as §3

For the next data set, the system named is SK-BR-3. As to the kind of experiment: Antiproliferative activity against ER/PR deficient and HER2 expressing human SKBR3 cells after 72 hrs by SRB assay. The format is functional, cell-based. Particulars: SK-BR-3, 72 h. The method, boiled down:
as §3

Data set [4] has as its system MCF7. As to the kind of experiment: Antiproliferative activity against human MCF7 cells after 72 hrs by SRB assay. The format is functional, cell-based. The note with it: MCF7, 72 h. The method, boiled down:
as §3

Data set [5] can be described thus: Selectivity ratio of IC50 for ER/PR/HER2 deficient human MDA-MB-231 cells to IC50 for ER/PR/HER2 deficient human MDA-MB-468 cells. In kind it is functional. The method, boiled down: as §2
Data set [6] can be described thus: Selectivity ratio of IC50 for ER/PR/HER2 deficient human MDA-MB-231 cells to IC50 for ER/PR/HER2 expressing human T47D cells. In kind it is functional. The method, boiled down:
as §2

Data set [7] in a line: Selectivity ratio of IC50 for ER/PR/HER2 deficient human MDA-MB-231 cells to IC50 for ER/PR deficient and HER2 expressing human SKBR3 cells. In kind it is functional. The method, boiled down: as §2
A short description of data set [8]: Selectivity ratio of IC50 for ER/PR/HER2 deficient human MDA-MB-231 cells to IC50 for human MCF7 cells. In kind it is functional. The method, boiled down: as §2
Data set [9] concerns the target T1, Cytochrome P450 1A1 (Homo sapiens, UniProt P04798).
T1 sequence (P04798 whole entry): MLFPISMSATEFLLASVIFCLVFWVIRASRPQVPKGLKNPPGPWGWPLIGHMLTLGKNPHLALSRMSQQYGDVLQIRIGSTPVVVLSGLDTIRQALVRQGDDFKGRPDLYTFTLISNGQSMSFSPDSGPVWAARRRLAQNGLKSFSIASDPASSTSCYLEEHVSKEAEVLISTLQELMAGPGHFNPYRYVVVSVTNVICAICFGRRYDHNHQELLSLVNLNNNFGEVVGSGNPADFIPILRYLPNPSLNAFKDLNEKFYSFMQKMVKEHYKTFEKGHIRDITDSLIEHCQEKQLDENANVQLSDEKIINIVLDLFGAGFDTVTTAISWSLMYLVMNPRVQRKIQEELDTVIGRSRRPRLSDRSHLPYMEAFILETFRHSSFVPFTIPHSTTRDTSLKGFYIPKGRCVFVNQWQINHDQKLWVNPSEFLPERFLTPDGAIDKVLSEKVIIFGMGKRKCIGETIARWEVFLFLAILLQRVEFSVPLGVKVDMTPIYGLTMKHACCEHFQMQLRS
As to the kind of experiment: Prodrug activation assessed as human supersomes CYP1A1-mediated 3,4,5-trimethoxyphenyl 4-(2-oxoimidazolidin-1-yl)benzenesulfonate formation after 4 hrs by HPLC-MS analysis. The note with it: recombinant enzyme. In kind it is ADME.

Data set [10] deals with T1, Cytochrome P450 1A1. Nature of the data set: Prodrug activation assessed as time required for human supersomes CYP1A1-mediated 3,4,5-trimethoxyphenyl 4-(2-oxoimidazolidin-1-yl)benzenesulfonate formation after 4 hrs by HPLC-MS analysis. The note with it: recombinant enzyme. The format is ADME.
Data set [11] concerns the target T1, Cytochrome P450 1A1. Nature of the data set: Inhibition of human supersomes CYP1A1-mediated 7-ethoxyresorufin conversion to fluorescent resorufin preincubated with 7-ethoxyresorufin for 5 mins followed by addition of NADPH regenerating system measured for 15 mins by EROD assay. In kind it is ADME. The note with it: read-out: Ki. The method, boiled down:
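EROD assay with human CYP1A1 supersomes containing reductase, in potassium phosphate buffer. Drug final 32–31 600 nM and 7-ethoxyresorufin 94–3 000 nM, with 0.35% DMSO, preincubated 5 min at 37 °C. Reaction started with NADPH-regenerating system and 0.15 pmol CYP1A1 in 150 µL. Initial velocity taken from 1–5 min; Vmax and Km from Lineweaver-Burk plot.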

The subject of data set [12] is HT-1080. As to the kind of experiment: Antiproliferative activity against human wild type HT1080 cells after 72 hrs by SRB assay. Particulars: HT-1080, 72 h. The format is functional, cell-based. The method, boiled down:
as §3

In data set [13] the test system is HT-1080. As to the kind of experiment: Antiproliferative activity against human HT1080 cells transfected with pCMV6-AC empty plasmid after 72 hrs by SRB assay. The format is functional, cell-based. Particulars: HT-1080, 72 h. The method, boiled down: as §3
Data set [14] has as its system HT-1080. Nature of the data set: Antiproliferative activity against human HT1080 cells transfected with CYP1A1 after 72 hrs by SRB assay. The format is functional, cell-based. The note with it: HT-1080, 72 h. The method, boiled down: as §3
In data set [15] the test system is HT-1080. Nature of the data set: Selectivity ratio of IC50 for HT1080 cells transfected with pCMV6-AC empty plasmid to IC50 for human HT1080 cells transfected with CYP1A1. In kind it is functional. The method, boiled down: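 Ratio is IC50 (HT-1080 empty vector) over IC50 (HT-1080 CYP1A1). Both lines stably transfected (pCMV6-AC plasmids) and kept under G418 selection, seeded at 3.0 x 10^3 cells. IC50s from SRB antiproliferative assay.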

Data set [16] has as its target T1, Cytochrome P450 1A1. As to the kind of experiment: Prodrug conversion assessed as human supersomes CYP1A1-mediated 3,5-dimethoxyphenyl 4-(2-oxoimidazolidin-1-yl)benzenesulfonate formation after 4 hrs by HPLC-MS analysis. The format is ADME. Particulars: recombinant enzyme.

In general, IC50 refers to the concentration needed to halve the response being measured. One may read the Ki as a measure of affinity in units of concentration, obtained from inhibition or displacement. For the molecule `CCCN1CCN(c2ccc(S(=O)(=O)Oc3cc(OC)c(OC)c(OC)c3)cc2)C1=O`, the IC50 was 5600 nM in the data set with HT-29; 3900 nM with M21; 49 nM in the data set on MCF7 [1]; 6000 nM in the data set with MDA-MB-231; 26 nM with MDA-MB-468; 49 nM in the data set with T47D. For the same molecule, the IC50 worked out at 5 nM in the data set with SK-BR-3; 18 nM in the data set with MCF7 [4]; 6700 nM with HT-1080 [12]; 82000 nM with HT-1080 [13]; 16 nM in the data set on HT-1080 [14]. For the same molecule, the “Ratio IC50” value is given as 110 in data set [2]; 80 in [3]; 240 in [5]; 130 in data set [6]; 1300 in data set [7]; 340 in data set [8]. In the data set with HT-1080 [15], the “Ratio IC50” value worked out at 5100. Also, the Drug metabolism entry on Cytochrome P450 1A1 [9] is listed as “Metabolite_Detected”. At Cytochrome P450 1A1 [10], the Time worked out at 15 min. Besides, the Ki at Cytochrome P450 1A1 [11] was found to be 240 nM.

Take `CCCCN1CCN(c2ccc(S(=O)(=O)Oc3cc(OC)cc(OC)c3)cc2)C1=O`: the IC50 with HT-29 is 36000 nM; in the data set with M21, > 100000 nM; with MCF7 [1] it was 19 nM; in the data set with MDA-MB-231, > 100000 nM; in the data set with MDA-MB-468, 160 nM; with T47D it was 240 nM. The IC50 in the data set with SK-BR-3 was 52 nM; with MCF7 [4] it was 35 nM; with HT-1080 [12], 29000 nM; with HT-1080 [13], 81000 nM; in the data set with HT-1080 [14] it was 31 nM. Also, the “Ratio IC50” value in data set [2] was 1900; in data set [3], >5300; in data set [5], >630; in data set [6] it was >420; in [7], >1900; in data set [8] it was >2900. Besides, the “Ratio IC50” value in the data set with HT-1080 [15] is listed as 2600. Besides, the Drug metabolism result is “Metabolite_Notdetected” at Cytochrome P450 1A1 [9] and “Metabolite_Detected” on Cytochrome P450 1A1 [16]. Further, on Cytochrome P450 1A1 [10], the Time is reported as 15 min. Further, the Ki on Cytochrome P450 1A1 [11] was determined as 490 nM.

These data come from ChEMBL document CHEMBL4014335, “Activation of Phenyl 4-(2-Oxo-3-alkylimidazolidin-1-yl)benzenesulfonates Prodrugs by CYP1A1 as New Antimitotics Targeting Breast Cancer Cells” (J Med Chem, 2017).
